Experimental findings from ChEMBL document CHEMBL1145399, “Design, synthesis, and pharmacology of novel 7-substituted 3,4-dihydro-2H-1,2,4-benzothiadiazine 1,1-dioxides as positive allosteric modulators of AMPA receptors” (J Med Chem, 2007) are described below.

Assay [1] has as its system Oocyte. The assay can be described thus: Activity at Wistar rat cortex AMPA receptor expressed in Xenopus laevis oocytes assessed as 5-fold increase of (S)-AMPA-induced current. The format is cell-based. In outline:
(§1)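 Two-electrode voltage clamp on Xenopus oocytes injected with rat cortex poly(A+) mRNA. Current is evoked by (S)-AMPA at 10 µM with drug co-applied. Compounds alone were checked on the holding current. Mean ± SEM, n ≥ 2–3.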

For assay [2], the system named is Oocyte. As to the kind of experiment: Activity at Wistar rat cortex AMPA receptor expressed in Xenopus laevis oocytes assessed as 2-fold increase of (S)-AMPA-induced current. The class given is cell-based. A digest of the protocol:
as §1

The test system of assay [3] is Oocyte. As to the kind of experiment: Activity at Wistar rat cortex AMPA receptor expressed in Xenopus laevis oocytes assessed as maximum increase of (S)-AMPA-induced current. The class given is cell-based. A digest of the protocol:
as §1

Assay [4] concerns Hippocampus. The assay can be described thus: Increase in (S)-AMPA-stimulated [3H]noradrenaline release in Wistar rat hippocampus at 30 uM relative to control. The class given is functional. A digest of the protocol: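 Rat hippocampal slices preloaded with [³H]-noradrenaline. Release is stimulated by (S)-AMPA, with drug at 30 µM. Drug alone was compared with basal DMSO control release. Result is the % increase in AMPA-evoked release.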

Assay [5] in a line: Activity at Wistar rat cortex AMPA receptor expressed in Xenopus laevis oocytes assessed as effect on (S)-AMPA-induced current. The class given is cell-based. The conditions noted are these: Oocyte. A digest of the protocol:
as §1

Bounds are passed on as bounds.

Consider `CCN1CNS(=O)(=O)c2cc(Br)ccc21`, for which the Activity in assay [1] is 78 µM; in assay [2], 29 µM; in assay [3], more than 1100%.
Regarding `NS(=O)(=O)c1cc2c(cc1Cl)NC(C1CC3C=CC1C3)NS2(=O)=O` (centres undefined) [CYCLOTHIAZIDE], the Activity in assay [4] is 73%; in assay [1], 9.8 µM; in assay [2] it was 1.6 µM; in assay [3], 844%. Further, the EC50 in assay [5] turned out to be 7.1 µM.
For `CCN1CNS(=O)(=O)c2cc(NC(C)=O)ccc21`, the Activity in assay [1] and in assay [2] was more than 300 µM in each case.
Consider `CCN1CNS(=O)(=O)c2cc(C(=O)Oc3ccccc3)ccc21`, for which the Activity in assay [1] was 180 µM; in assay [2], 32 µM; in assay [3], more than 600%.
In the case of `Cc1ccc2c(c1)S(=O)(=O)NCN2C`, the Activity was 47 µM in assay [1], 21 µM in assay [2] and more than 3000% in assay [3].
Turning to `CN1C=NS(=O)(=O)c2cc(Cl)ccc21`, the Activity in assay [1] and in assay [2] was more than 1000 µM throughout.
For the compound `CN1CNS(=O)(=O)c2cc([N+](=O)[O-])ccc21`, the Activity was 26 µM in assay [1], 11 µM in assay [2] and more than 1400% in assay [3].
On to `CCN1CNS(=O)(=O)c2cc(C(=O)OC)ccc21`, for which the Activity in assay [1] and in assay [2] was more than 100 µM in each case.
`CN1CN(C)S(=O)(=O)c2ccccc21`: the Activity in assay [1] is 127 µM; in assay [2], 37 µM; in assay [3], more than 1700%.
On to `CN1C=NS(=O)(=O)c2ccccc21`, for which the Activity in assay [1] is more than 1000 µM; in assay [2], 450 µM.
`CN1CNS(=O)(=O)c2cc(N)ccc21`: the Activity in assay [1] and in assay [2] was more than 300 µM in each case.
As to `O=S1(=O)N[C@H]2CCCN2c2ccccc21`, the Activity in assay [4] came to 0%; in assay [1], 78.2 µM; in assay [2], 24.6 µM; in assay [3] it was 1260%. In assay [5], the EC50 was determined as 130 µM.
As to `CN1CNS(=O)(=O)c2cc(Cl)ccc21`, the Activity in assay [1] amounted to 18 µM; in assay [2], 6 µM; in assay [3] it was 1740%.
For `CN1CN(C)S(=O)(=O)c2cc(Cl)ccc21`, the Activity in assay [1] is 17 µM; in assay [2], 7 µM; in assay [3], more than 1900%.
On to `Cc1ccc2c(c1)S(=O)(=O)N=CN2C`, for which the Activity is 650 µM in assay [1], 320 µM in assay [2] and more than 600% in assay [3].
Regarding `CCN1C=NS(=O)(=O)c2cc(C)ccc21`, the Activity is more than 1000 µM in assay [1], 300 µM in assay [2] and more than 300% in assay [3].
As for `CCN1CNS(=O)(=O)c2cc(C(=O)O)ccc21`, the Activity in assay [1] and in assay [2] was more than 100 µM each time.
Take `CCN1CNS(=O)(=O)c2cc(I)ccc21`: the values for the Activity in assay [2] and in assay [3] were 95 µM and more than 400%, respectively.
`CC1Nc2ccc(Cl)cc2S(=O)(=O)N1` (centres undefined): the results for the Activity in assay [1], in assay [2] and in assay [3] were 509 µM, 134 µM and more than 700%, respectively.
On to `CCN1CNS(=O)(=O)c2cc(C(F)(F)F)ccc21`, for which the Activity in assay [1] and in assay [2] was more than 300 µM each time.
As for `CCN1CNS(=O)(=O)c2cc(C)ccc21`, the figures for the Activity in assay [1], in assay [2] and in assay [3] were 95 µM, 25 µM and more than 1300%, respectively.
In the case of `CCN1CNS(=O)(=O)c2cc(OC)ccc21`, the Activity was 190 µM in assay [1], 68 µM in assay [2] and more than 600% in assay [3].
The like results for `CCN1CNS(=O)(=O)c2cc([N+](=O)[O-])ccc21` were, in that order, 45 µM, 16 µM and more than 1000%.
For `CCN1CN(C)S(=O)(=O)c2cc(Cl)ccc21`, the Activity was 64 µM in assay [1], 21 µM in assay [2] and more than 1100% in assay [3].
Consider `CCN1CNS(=O)(=O)c2cc(N)ccc21`, for which the Activity in assay [1] and in assay [2] was more than 300 µM throughout.
Take `CCN1CNS(=O)(=O)c2ccccc21`: the results for the Activity in assay [1], in assay [2] and in assay [3] were 38 µM, 14 µM and more than 1800%, respectively.
As for `CN1CNS(=O)(=O)c2ccccc21`, the Activity is 46 µM in assay [1], 22 µM in assay [2] and more than 1900% in assay [3].
As to `CCN1C=NS(=O)(=O)c2cc(Cl)ccc21`, the Activity in assay [1] is more than 1000 µM; in assay [2], 400 µM; in assay [3], more than 400%.
